Assay outcomes: PubChem BioAssay, Broad Institute
A1 apoptosis 2 = compounds inhibiting A1, read as caspase activation; MEF A1-2A-BIM cells, caspase-Glo luminescence, 3 h; percent of clofoctol response, DMSO zero; caspase activation, % (no concentration beside the values); 24,000 tested, under 10 active; AID 2465; in the data active means caspase activation above about 5.9%
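Material: A1-2A-BIM-expressing MEF cells. Buffer or medium: RPMI-1640 plus 10% FBS. Incubation: cells settled overnight, compound exposure 3 h at 37 °C, 5% CO2. Signal: Caspase-Glo 3/7 luminescence, 1 h at room temperature.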
T cruzi intra = blocks T. cruzi growth inside host cells | AID 651903 | hit rate 4.9% among 22,000 | activity score (inhibition), % at 5.01 µM | intracellular Trypanosoma cruzi in host cells, plate reader; in the data active means activity score above about 55%;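 further: parasites and compound incubated about four days before reading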
INS-1E ATP HTS = INS-1E beta cell protection from cytokine death | INS-1E cytokine-induced death, ATP luminescence, 48 h; normalised: neutral wells 0, positive control 100 | AID 488910 | hit rate 0.1% among 20,000 | protection from cytokine-induced ATP loss, % at 10 µM;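 active means mean replicate protection from cytokine-induced ATP loss at least 50% and at least 75% of replicates each reaching 50%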
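Assay system: INS-1E rat cells / Quantity: 8000 cells per well / Medium: RPMI without phenol red, 5% FBS / Probe or stimulus: three-cytokine cocktail (IFN-γ, TNF-α, IL-1β) / Dosing: one compound concentration, pin transfer / Timing: 48 h co-treatment, 10 min post-lysis read / Technique: CellTiter-Glo luminescence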
A number is an active result; 0 = inactive; - = not tested or not shown. The sample as a whole holds a higher share of hits than the screen did.

SMILES	A1 apoptosis 2	T cruzi intra	INS-1E ATP HTS
C[C@H](CO)N1C[C@H](C)[C@H](CN(C)Cc2ccncc2)Oc2ncc(-c3cc4ccccc4o3)cc2C1=O	-	0	-
[N-]=[N+]=Nc1cccc(C(=O)NCCc2c[nH]c3ccccc23)c1	0	-	-
C[C@H]1CCCCO[C@@H](CN(C)C(=O)Nc2ccc(C(F)(F)F)cc2)[C@@H](C)CN([C@@H](C)CO)C(=O)c2cc(NC(=O)Nc3ccc(F)cc3)ccc2O1	0	-	-
O=C(N/N=C/c1ccc(-n2ccnc2)cc1)c1ccccc1O	-	0	0
C[C@H]1CN([C@@H](C)CO)C(=O)c2cc(NC(=O)Nc3ccc(C(F)(F)F)cc3)ccc2O[C@@H]1CN(C)C(=O)Nc1ccc(F)cc1	0	0	0
O=C(CCCCCC(=O)N/N=C/c1cc(Cl)cc(Cl)c1O)NO	0	-	-
Cc1ccc(S(=O)(=O)N(C)C[C@H]2Oc3ccc(NC(=O)Nc4ccc(C(F)(F)F)cc4)cc3CC(=O)N([C@@H](C)CO)C[C@@H]2C)cc1	-	0	0
O=C(O)CCCCCCC(=O)N/N=C/c1ccc(C(F)(F)F)cc1	-	0	0
O=C(CCCCCC(=O)N/N=C/C=C/c1ccccc1)NO	0	-	-
O=C(NO)c1ccc(C(=O)N/N=C/c2c[nH]c3ccccc23)cc1	-	0	0
C[C@@H]1CN([C@H](C)CO)C(=O)c2cc(NS(=O)(=O)c3cccs3)ccc2O[C@@H]1CN(C)Cc1ccc(C(=O)Nc2ccccc2N)cc1	-	64	0
C[C@H]1CN([C@@H](C)CO)C(=O)c2cccc(NC(=O)Nc3cccc4ccccc34)c2O[C@H]1CN(C)C(=O)Nc1ccc(C(F)(F)F)cc1	0	63.2	0
COC(=O)CCCCCCC(=O)N/N=C/c1ccccc1	0	-	-
C[C@@H]1CN([C@H](C)CO)C(=O)c2cccc(NC(=O)c3nc4ccccc4s3)c2O[C@H]1CN(C)Cc1ccc(C(=O)Nc2ccccc2N)cc1	-	79	0
C[C@H]1CN([C@@H](C)CO)C(=O)c2cccc(NC(=O)NC3CCCCC3)c2O[C@H]1CN(C)Cc1ccc(C(=O)Nc2ccccc2N)cc1	-	59.5	0
C[C@H](CO)N1C[C@H](C)[C@H](CN(C)S(=O)(=O)c2ccc(C#N)cc2)Oc2ncc(-c3cccc(C(F)(F)F)c3)cc2C1=O	0	0	-
C[C@H]1CN([C@@H](C)CO)C(=O)Cc2cc(NC(=O)Nc3ccccc3)ccc2O[C@H]1CN(C)Cc1ccc(C(F)(F)F)cc1	-	67	0
C[C@H]1CN([C@@H](C)CO)C(=O)c2cccc(NC(=O)c3ccc(-c4nccs4)cc3)c2O[C@H]1CN(C)Cc1ccc(-c2ccccc2)cc1	-	66	0
C[C@H]1CN([C@@H](C)CO)C(=O)c2cc(NC(=O)NC3CCCCC3)ccc2O[C@@H]1CN(C)Cc1ccc2c(c1)OCO2	0	0	0
O=C(NO)c1cccc(C(=O)N/N=C/c2ccc(I)cc2)c1	-	0	0
C[C@@H]1CCCCO[C@@H](CN(C)Cc2ccncc2)[C@@H](C)CN([C@H](C)CO)C(=O)c2cc(NC(=O)Nc3ccc(C(F)(F)F)cc3)ccc2O1	-	57	0
C[C@H](CO)N1C[C@H](C)[C@@H](CN(C)CC2CC2)Oc2c(NC(=O)Nc3ccc4c(c3)OCO4)cccc2C1=O	0	58	0
O=C(CCCCCCC(=O)Nc1ccccc1O)N/N=C/c1cccnc1Cl	-	0	0
O=C(Cc1ccccc1)OC(C(=O)NCc1ccccc1)c1ccco1 (centres undefined)	0	-	-
C[C@H]1CN([C@@H](C)CO)C(=O)Cc2cc(NC(=O)Nc3ccc4c(c3)OCO4)ccc2O[C@H]1CN(C)Cc1ccc(Cl)c(Cl)c1	-	63.3	0
SMILES	A1 apoptosis 2	T cruzi intra	INS-1E ATP HTS
O=C(N/N=C/c1ccc(Oc2ccccc2)cc1)c1ccccc1O	0	0	0
C[C@H](CO)N1C[C@H](C)[C@@H](CN(C)Cc2ccc(Oc3ccccc3)cc2)Oc2c(NC(=O)c3ccc(-c4nccs4)cc3)cccc2C1=O	0	67	0
C[C@H](CO)N1C[C@H](C)[C@H](CN(C)C(=O)Nc2cccc3ccccc23)Oc2ncc(-c3cccc(C(F)(F)F)c3)cc2C1=O	-	62	-
C[C@@H]1CN([C@H](C)CO)C(=O)c2cccc(NC(=O)c3ccncc3)c2O[C@H]1CN(C)Cc1ccc(C(=O)Nc2ccccc2N)cc1	0	0	0
C[C@@H]1CN([C@H](C)CO)C(=O)c2cc(NC(=O)c3ccccc3)ccc2O[C@@H](C)CCCCO[C@H]1CN(C)C(=O)Nc1ccc(C(F)(F)F)cc1	0	-	-
O=S(=O)(NC1CCN(Cc2cccc(OCCO)c2)CC1)c1cc(C(F)(F)F)ccc1Cl	0	-	-
CC(C)(C)OC(=O)NC1(/C=N/NC(=O)CCCCCC(=O)NO)CCCC1	0	-	-
C[C@@H]1CN([C@H](C)CO)C(=O)c2cccc(NS(=O)(=O)c3ccc(F)cc3)c2O[C@H]1CN(C)Cc1ccc(C(=O)Nc2ccccc2N)cc1	0	0	0
Cc1noc(C)c1S(=O)(=O)Nc1ccc2c(c1)C(=O)N([C@H](C)CO)C[C@H](C)[C@@H](CN(C)Cc1ccc(Cl)c(Cl)c1)O2	-	63	0
C=CCOC(=O)[C@H]1[C@@H]2C(=O)O[C@@H](c3ccccc3)[C@@H](c3ccccc3)N2[C@@H](c2ccc(OCCOC(=O)[C@@H]3C[C@@H]4C(=O)N5CCC[C@H]5C(=O)N4[C@@H]3c3ccc(O)cc3)cc2)[C@]12C(=O)Nc1ccccc12	0	-	-
C[C@@H]1CN([C@H](C)CO)C(=O)c2cccc(NC(=O)c3ccc(-c4nccs4)cc3)c2O[C@H]1CN(C)Cc1ccc(C(=O)O)cc1	0	0	0
O=C(CCCCCCC(=O)Nc1ccccc1O)N/N=C/c1ccc(O)cc1Br	0	0	0
C[C@H](CO)N1C[C@H](C)[C@H](CN(C)S(C)(=O)=O)Oc2ncc(-c3cc4ccccc4o3)cc2C1=O	-	0	-
C[C@@H]1CCCCO[C@@H](CN(C)C(=O)Nc2ccc(C(F)(F)F)cc2)[C@@H](C)CN([C@H](C)CO)C(=O)c2cc(NC(=O)CCC(F)(F)F)ccc2O1	-	0	0
C[C@@H]1CN([C@H](C)CO)C(=O)c2cccc(NC(=O)c3nc4ccccc4s3)c2O[C@H]1CN(C)C(=O)Nc1ccc(F)cc1	0	0	0
C[C@@H]1CN([C@H](C)CO)C(=O)c2cccc(NC(=O)Nc3ccc(F)cc3)c2O[C@H]1CN(C)Cc1ccc(-c2ccccc2)cc1	0	0	0
CC(C)=CCC[C@@H](C)C/C=N/NC(=O)CCCCC(=O)NO	0	0	0
